For 97 molecules, cytotoxicity results are on record in ChEMBL document CHEMBL4513216, “Probing the Open Global Health Chemical Diversity Library for Multistage-Active Starting Points for Next-Generation Antimalarials” (ACS Infect Dis, 2020).

SMILES strings stand for the structures.

A short description of the data set: Toxicity liver stage against HepG2, at 10uM. Conditions: human, HepG2-A16-CD81EGFP cells; read-out: INHIBITION
Set-up: test concentration 10 uM, cell line HepG2-A16-CD81EGFP. The class given is cell-based. A digest of the protocol:
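Uninfected HepG2-A16-CD81EGFP cells, 3 × 10^3 per well, 1536-well, plated on prespotted compound at 10 μM final, parasite-free screening media added to match infected plates; puromycin 10 μM positive, DMSO 0.5% negative; run in parallel with 48 h PbLuc assay at 37 °C, 5% CO2; viability by CellTiter-Glo luminescence, normalized to controls.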
Turning to `CCC1(C)Cc2ccccc2-c2nc(NCCO)nc(O)c21` (configuration not stated), the cytotoxicity at 10 µM was found to be 4.1%.
As for `CCCS(=O)(=O)NC(C)C(=O)NCc1ccc(N2CCCC2)nc1` (configuration not stated), the figure is -11.8%; as for `CC(C)(C)c1coc([C@@H]2COCCN2Cc2ncc[nH]2)n1`, 2.61%; as for `Cc1cc(C)cc(NC(=O)c2cnc(N3CCN(C)CC3)nc2C)c1`, -15.5%.
The value for `CCOC(=O)C1CC2(CCOCC2)N2CCC(=O)N12` (configuration not stated) was 2.39%; that for `COC1CN(C(=O)COC(C)=O)CCC(=O)N(C)c2ccccc21` (configuration not stated) was -3.03%; that for `COc1ccccc1N1CCN(c2nc(N)nc3[nH]cnc23)CC1` was 2.77%.
For `Cc1c(C(=O)N2CCNC(=O)C2)sc2nc[nH]c(=O)c12`, the cytotoxicity at 10 µM amounted to 0.709%.
For the molecule `Cc1cc(=O)[nH]c(-n2nc(-c3cccs3)cc2N)n1`, the cytotoxicity at 10 µM came out at 4.57%.
As for `CCOc1ccc(S(=O)(=O)NCCCc2ccc(N(C)C)cc2)cc1F`, the figure is -5.67%; as for `CNC(=O)c1ccc2c(OC)n(C)nc2c1`, -2.43%.
The value for `Cc1noc(C)c1CN1CCOC2(CCCN(c3ccccn3)C2)C1` (configuration not stated) was 11.6%; that for `O=C(NC1CC1)[C@H]1CC[C@@H]2[C@@H](CCN2Cc2ccsc2)O1` was 1.42%.
The value for `Cn1nnc2c1C(COCC1CC1)CN(C(=O)Cc1cccs1)C2` (configuration not stated) was 3.88%; that for `CC(C)N(C)[C@@H]1CCN(C(=O)[C@H]2CCCO2)[C@H]1Cc1cnn(C)c1` was 0.428%; that for `CN(Cc1cn2c(n1)CN(C(N)=O)CC2)Cc1ccco1` was -5.67%.
As for `Cc1ccc(NC(=O)C(C)n2ccc(C(F)(F)F)n2)nc1` (configuration not stated), the cytotoxicity at 10 µM amounted to 9.6%.
As for `CCn1cc(Cl)c(C(=O)Nc2ccc3c(c2)C(C)(C)C(=O)N3C)n1`, the figure is 9.21%.
The value for `COc1ccc(OCCc2nnc(NC(C)=O)s2)cc1` was 0.0869%; that for `CC(C)c1ccc(CC2(C)Cc3cc(CC(=O)O)ccc3O2)cc1` (configuration not stated) was 6.65%; that for `Cn1ncc2ccc(C3CCCN(Cc4cccs4)C3)nc21` (configuration not stated) was 1.88%.
The value for `COCc1ccc(C(=O)N2CCC(c3cc4ncc(C)nc4[nH]3)C2)cc1` (configuration not stated) was -25.6%; that for `COc1ccccc1Oc1cncc(C2CCCN(CC(N)=O)C2)n1` (configuration not stated) was -15.5%; that for `Cc1nccc(C2CCCCN2Cc2ccccc2)n1` (configuration not stated) was -28.2%.
Consider `Cc1noc(C)c1-c1cc(C2CCNCC2)ccn1`, for which the cytotoxicity at 10 µM is -16.6%.
Consider `CCc1cc(C(=O)N2CCC(c3cc4ncccc4cn3)CC2)on1`, for which the cytotoxicity at 10 µM is -13%.
As to `Cc1ccccc1CNC(=O)c1ccccc1-n1cc(CN)cn1`, the cytotoxicity at 10 µM is -21%.
Regarding `Cc1cccnc1C(=O)N1C[C@@H]2CC[C@H](Oc3cccc(F)c3)[C@@H]2C1`, the cytotoxicity at 10 µM was found to be 0.297%.
The value for `CN1CCCC1c1ccnc(C(=O)N(C)C2CCCCC2)c1` (configuration not stated) was -21.5%.
In the case of `CN(C)C(=O)C1CN(Cc2ccsc2)CCN(S(C)(=O)=O)C1` (configuration not stated), the cytotoxicity at 10 µM was 14.4%.
The value for `Cn1cc(CN2CCCC(CCCc3ccccn3)(C(N)=O)C2)cn1` (configuration not stated) was -24.5%; that for `CNC(=O)C1(c2cnccn2)CCCN1C(=O)c1ccc(OC)cc1` (configuration not stated) was -12.9%; that for `O=C(Nc1cnn(CC(F)F)c1)c1cccc(-n2cnnn2)c1` was 6.01%.
For `CN(CCCOc1ccccc1)Cc1nccn1C`, the cytotoxicity at 10 µM was 2.07%.
As for `Cc1ccc(C(=O)NC2CCN(C(C)C)C2)c(=O)[nH]1` (configuration not stated), the figure is 5.26%; as for `CCC(=O)N(c1ccc(C(=O)OC)cc1C)C(C)C`, 0.814%; as for `COc1cccc(C2CCCN2C(=O)c2ccc(=O)n(C)c2)c1` (configuration not stated), -1.72%.
The value for `Cc1nc(CNC(=O)NCC(F)(F)F)oc1C` was -1.72%.
With `Cc1csc(C2(NCCC(=O)N3CCOCC3)CCCC2)n1`, the cytotoxicity at 10 µM is -11.4%.
The value for `CN1CCN(C2CCN(C(C(N)=O)c3ccccc3)CC2)C1=O` (configuration not stated) was -4.29%.
For the molecule `O=C(NC1CCS(=O)(=O)c2ccccc21)c1cccs1` (configuration not stated), the cytotoxicity at 10 µM was -0.0399%.
As for `CC(C)(CNC(=O)C1CCCN1S(C)(=O)=O)N1CCOCC1` (configuration not stated), the figure is 2.72%; as for `Cc1ccc(CNC(=O)N2CCN(C(C)c3cccnc3)CC2)cn1` (configuration not stated), -2.11%; as for `COc1cc(CNC(=O)Nc2nnc(C(F)(F)F)s2)ccc1O`, -2.83%.
`CCOC(=O)c1ccc(CNC(=O)c2ccncc2Cl)o1`: the cytotoxicity at 10 µM was 6.93%.
The value for `Cc1cc(C(=O)N(C)C(C)CC(C)C)on1` (configuration not stated) was -4.6%.
Consider `Cc1noc(C)c1NS(=O)(=O)c1cc(Cl)c(Cl)c(C(=O)O)c1`, for which the cytotoxicity at 10 µM is 4.86%.
As for `COC(=O)NCC(=O)NCC(C)(C)c1cccc(Br)c1`, the figure is -3.01%; as for `CCNC(=O)COc1ccc(C(=O)NC(C)CCc2ccco2)cc1` (configuration not stated), 12.2%.
Regarding `CC(C)c1noc(CCC(=O)NC(C)c2nnc3n2CCC3)n1` (configuration not stated), the cytotoxicity at 10 µM came to 2.59%.
As for `CCS(=O)(=O)N1CCC(NCC2CNc3cc(C)nn3C2)CC1` (configuration not stated), the figure is 0.286%; as for `CC(NC(=O)C1=NN(C)C(=O)CC1)c1ccc(Cl)cc1` (configuration not stated), -20.7%; as for `N#Cc1ccc(N2CCC(NS(=O)(=O)c3cccs3)CC2)c(F)c1`, 20.5%.
In the case of `Cc1cc(C)n(CC2CCCCN2C(=O)c2ccc3[nH]nnc3c2)n1` (configuration not stated), the cytotoxicity at 10 µM was found to be 2.52%.
The value for `O=C(CCc1ccncc1)Nc1ccc(OCC2CCOCC2)cc1` was -2.98%; that for `O=C(c1ccc(F)c(F)c1)N1CCCCC1c1nc[nH]n1` (configuration not stated) was -7.47%; that for `CCCN1CCC(Nc2nc(CC)ns2)CC1` was -2.59%.
Turning to `COCc1cccc(C(=O)N(C)Cc2ncc(C)c(OC)c2C)c1`, the cytotoxicity at 10 µM was -13.1%.
The value for `O=C(Nc1ccccn1)C1CCN(Cc2cccc3c2OCCO3)CC1` was -0.586%.
For `CC(C)C(Sc1ccccc1)C(=O)N(C)Cc1nnc2n1CCC2` (configuration not stated), the cytotoxicity at 10 µM is -12.5%.
On to `O=C1CCN(CCCS(=O)(=O)c2ccc(Cl)cc2)CCN1`, for which the cytotoxicity at 10 µM is 2.43%.
Take `CC(C)(C)OC(=O)N1CSC[C@@H]1C(=O)NCc1ccsc1`: the cytotoxicity at 10 µM stood at 8.77%.
For `Cn1ncnc1NCc1ccc(Br)cc1`, the cytotoxicity at 10 µM is -11.9%.
As for `CCC(C)N(C)CCNC(=O)NCc1cccc(-n2cncn2)c1` (configuration not stated), the figure is -8.1%; as for `Cn1ncc2c1C(COCC1CC1)CN(Cc1ccco1)C2` (configuration not stated), -78.6%.
For `COC(=O)c1ccc(CNC2CC(=O)N(Cc3cccc(F)c3)C2)cc1` (configuration not stated), the cytotoxicity at 10 µM stood at 4.43%.
Take `CC(C)N1CC(C(=O)N2CCc3c(nc(CC4CC4)[nH]c3=O)C2)CC1=O` (configuration not stated): the cytotoxicity at 10 µM was -8.25%.
Take `Cc1cccc2[nH]c(C3CCN(C(=O)c4cnc[nH]c4=O)CC3)nc12`: the cytotoxicity at 10 µM stood at 2.75%.
On to `COc1cccc(C(=O)N2C[C@@H](CN(C)CCO)[C@@H](CO)C2)c1C`, for which the cytotoxicity at 10 µM was -4.17%.
As for `CC(=O)NCCNC(=O)CCn1c(C)cc2ccccc21`, the figure is 6.26%; as for `CCC[C@H]1CN(C(=O)Cn2ccccc2=O)C[C@@H]1NS(C)(=O)=O`, 11.1%.
As for `O=C(CCCc1ccc(Cl)cc1)N1CCC(c2nnc[nH]2)CC1`, the figure is 18.3%.
Turning to `CN(C)CCOc1cccc(CN2CCCC3(C2)CN(C)C(=O)O3)c1` (configuration not stated), the cytotoxicity at 10 µM is -5.82%.
For the molecule `Cc1cc(C)cc(N2CCN(C(=O)C3CN(C)C(=O)N3)CC2=O)c1` (configuration not stated), the cytotoxicity at 10 µM was -5.13%.
As for `CC[C@@]1(O)CCN(C(=O)c2ccc(-n3cnnc3)cc2)C[C@H]1O`, the figure is 3.86%; as for `CC(C)NCC1(O)CCCN(CCC2CCCCC2)C1=O` (configuration not stated), -2.53%.
As for `CCC(C(=O)NC(C)(C)C)n1ccc2ncccc2c1=O` (configuration not stated), the figure is 3.69%.
The value for `Nc1nnc(CCCNC(=O)c2ccc(C3CCCNC3)cc2)s1` (configuration not stated) was -1.28%.
Turning to `Cc1nc(NCCSc2cnn[nH]2)c2cccnc2n1`, the cytotoxicity at 10 µM was 2.98%.
Regarding `CN1CCCC2(CCN(c3cccc(C#N)n3)C2)C1=O` (configuration not stated), the cytotoxicity at 10 µM came out at 3.61%.
With `CC(C)C(Sc1nnnn1C1CC1)C(=O)NCc1ccccc1` (configuration not stated), the cytotoxicity at 10 µM is -3.46%.
Consider `Cc1oc(C(=O)O)cc1S(=O)(=O)Nc1cc(F)ccc1F`, for which the cytotoxicity at 10 µM is -7.66%.
As for `Cc1ncc2c(n1)CN(Cc1nc(-c3ccsc3)no1)CC2`, the figure is -1.33%; as for `CC1CN(CC(=O)N2CCOCC2)CCN1Cc1nccn1C` (configuration not stated), -15.6%.
As for `COCc1ccccc1CNCc1c(C(C)C)nn(C)c1N(C)C`, the figure is -7.83%; as for `O=C(c1cnc(-c2cccs2)s1)N1CCCC(n2ccnc2)C1` (configuration not stated), -12.8%; as for `N#Cc1ccc(F)c(CN2CCCC2Cn2cccn2)c1` (configuration not stated), -7.69%.
With `CCc1ccc(O)c(C(=O)NC2CCN(C(=O)OC)CC2)c1`, the cytotoxicity at 10 µM is 1.89%.
The value for `CC(Cn1ccnc1)NC(=O)C1(c2ccc(F)cc2)CC1` (configuration not stated) was -9.62%; that for `Cc1nc(C2CCN(Cc3ncc[nH]3)CC2)no1` was -28%.
The value for `Cc1nocc1C(=O)N1CCOC2(COCCN(C(C)C)C2)C1` (configuration not stated) was 10%; that for `c1cncc(N2CCCn3nnc(COCC4CC4)c3C2)c1` was 5.5%.
With `c1cc(CN2CCc3ncc(CN4CCCCC4)n3CC2)cs1`, the cytotoxicity at 10 µM was -5.21%.
The value for `Cc1noc(C)c1CN1C[C@@H](N(C)Cc2ccco2)[C@H]2OCCC[C@H]21` was -70.9%; that for `CN(C)S(=O)(=O)N1CCC[C@]2(C[C@@H](Oc3ncccc3F)CO2)C1` was -82.2%.
The value for `c1csc(CN2CCn3c(Cn4cncn4)cnc3C2)c1` was -71.7%; that for `CN(C)S(=O)(=O)N1C[C@H]2CC[C@@H](C1)N(Cc1ccc3c(c1)OCCO3)C2` was 4.52%.
